Source: ChEMBL document CHEMBL4033799, “Stable and Long-Lasting, Novel Bicyclic Peptide Plasma Kallikrein Inhibitors for the Treatment of Diabetic Macular Edema” (J Med Chem, 2018)
pKi: −log10 of the molar value.

Columns and labels:
[1] = Inhibition of cynomolgus monkey plasma kallikrein using fluorogenic H-Pro-Phe-Arg-AMC peptide as substrate preincubated for 15 mins followed by substrate addition measured by fluorescence-based assay; conditions: read-out: Ki(app)
[2] = Inhibition of rabbit plasma kallikrein using fluorogenic H-Pro-Phe-Arg-AMC peptide as substrate preincubated for 15 mins followed by substrate addition measured by fluorescence-based assay; parameters: species or system Oryctolagus cuniculus; conditions: read-out: Ki(app)
In short: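 Assays ran at 25 °C in 50 mM Tris-HCl, 250 mM NaCl, 1.5 μM BSA, pH 7.5. PKal (nominal 1–2 nM) was preincubated 15 min with serially diluted peptide. […] Human PKal was purified from plasma; rat PKal was made in-house or bought; other species were purified in-house from kaolin-activated plasma.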

[3] = Inhibition of dog plasma kallikrein using fluorogenic H-Pro-Phe-Arg-AMC peptide as substrate preincubated for 15 mins followed by substrate addition measured by fluorescence-based assay; conditions: read-out: Ki(app)
Kallikrein-2 = target: T1, Kallikrein-2 (Homo sapiens, UniProt P20151); assay: Inhibition of recombinant human C-terminal 10His-tagged KLK2 (1 to 261 residues) expressed in mouse NS0 cells using fluorogenic PFR-AMC peptide as substrate after 5 mins by fluorescence based assay
T1 sequence (P20151 whole entry): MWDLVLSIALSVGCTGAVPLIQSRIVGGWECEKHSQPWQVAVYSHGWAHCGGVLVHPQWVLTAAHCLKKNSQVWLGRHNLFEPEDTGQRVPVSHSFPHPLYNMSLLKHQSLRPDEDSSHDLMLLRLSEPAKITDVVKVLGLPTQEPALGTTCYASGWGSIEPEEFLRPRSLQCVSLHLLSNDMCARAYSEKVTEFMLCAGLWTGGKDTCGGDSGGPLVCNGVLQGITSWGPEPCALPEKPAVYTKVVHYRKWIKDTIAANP
In short: (§1)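 Human serine proteases were assayed with substrates and conditions set by each supplier's recommendations. Peptides were first screened at 50 μM. Where inhibition was detected, Ki was determined from activity across peptide concentrations using a tight-binding rate equation.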

Kallikrein-5 = target: T2, Kallikrein-5 (Homo sapiens, UniProt Q9Y337); assay: Inhibition of recombinant human C-terminal 10His-tagged KLK5 (67 to 293 residues) expressed in mouse NS0 cells using fluorogenic Boc-VPR-AMC peptide as substrate after 5 mins by fluorescence based assay; in short: as §1
T2 sequence (Q9Y337 whole entry): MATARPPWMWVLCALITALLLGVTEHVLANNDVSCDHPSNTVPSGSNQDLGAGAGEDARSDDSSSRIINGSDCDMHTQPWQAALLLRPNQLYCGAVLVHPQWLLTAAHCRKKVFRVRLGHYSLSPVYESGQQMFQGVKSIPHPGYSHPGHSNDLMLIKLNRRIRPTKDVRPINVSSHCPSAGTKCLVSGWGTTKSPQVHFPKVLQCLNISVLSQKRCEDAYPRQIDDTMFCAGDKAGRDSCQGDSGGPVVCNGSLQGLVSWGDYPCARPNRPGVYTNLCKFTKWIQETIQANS

Plasminogen = Plasminogen (Homo sapiens, UniProt P00747); assay: Inhibition of recombinant human plasmin using fluorogenic D-AFK-ANSNH-iC4H9.2HBr peptide as substrate by fluorescence based assay
Sequence of Plasminogen (P00747 97-580 limits assumed): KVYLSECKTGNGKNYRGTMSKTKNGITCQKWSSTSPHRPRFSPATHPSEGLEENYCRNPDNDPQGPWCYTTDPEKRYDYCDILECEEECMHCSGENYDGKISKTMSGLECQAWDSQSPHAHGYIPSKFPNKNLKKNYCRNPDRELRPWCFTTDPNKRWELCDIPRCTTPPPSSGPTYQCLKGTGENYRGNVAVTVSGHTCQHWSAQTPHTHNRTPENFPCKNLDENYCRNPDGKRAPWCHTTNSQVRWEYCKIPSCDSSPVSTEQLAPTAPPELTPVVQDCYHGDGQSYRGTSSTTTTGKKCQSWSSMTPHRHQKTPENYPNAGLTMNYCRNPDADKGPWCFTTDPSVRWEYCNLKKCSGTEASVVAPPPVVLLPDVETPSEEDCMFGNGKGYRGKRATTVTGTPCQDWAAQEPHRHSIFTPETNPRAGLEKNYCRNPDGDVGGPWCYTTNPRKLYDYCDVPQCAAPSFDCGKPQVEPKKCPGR
Sequence of Plasminogen (P00747 581-810 limits assumed): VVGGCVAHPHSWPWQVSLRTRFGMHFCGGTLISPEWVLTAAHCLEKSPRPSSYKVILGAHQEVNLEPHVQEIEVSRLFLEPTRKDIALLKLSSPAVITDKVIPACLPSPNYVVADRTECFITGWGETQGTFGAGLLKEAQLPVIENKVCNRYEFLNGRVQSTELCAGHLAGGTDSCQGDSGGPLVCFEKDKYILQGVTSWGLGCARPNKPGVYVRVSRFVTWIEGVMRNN
In short: (§2)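 Panel of human serine proteases. Substrates and assay conditions followed each supplier's recommendations. Peptides were first screened at 50 μM. Where inhibition was detectable, hydrolytic activity was measured across a range of peptide concentrations. Ki was obtained by fitting to the tight-binding inhibitor rate equation.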

[4] = target: T3, Suppressor of tumorigenicity 14 protein (Homo sapiens, UniProt Q9Y5Y6); assay: Inhibition of recombinant human N-terminal 6His-tagged matriptase catalytic domain (596 to 855 residues) expressed in Escherichia coli using fluorogenic Boc-QAR-AMC peptide as substrate after 5 mins by fluorescence based assay; in short: as §2
T3 sequence (Q9Y5Y6 whole entry): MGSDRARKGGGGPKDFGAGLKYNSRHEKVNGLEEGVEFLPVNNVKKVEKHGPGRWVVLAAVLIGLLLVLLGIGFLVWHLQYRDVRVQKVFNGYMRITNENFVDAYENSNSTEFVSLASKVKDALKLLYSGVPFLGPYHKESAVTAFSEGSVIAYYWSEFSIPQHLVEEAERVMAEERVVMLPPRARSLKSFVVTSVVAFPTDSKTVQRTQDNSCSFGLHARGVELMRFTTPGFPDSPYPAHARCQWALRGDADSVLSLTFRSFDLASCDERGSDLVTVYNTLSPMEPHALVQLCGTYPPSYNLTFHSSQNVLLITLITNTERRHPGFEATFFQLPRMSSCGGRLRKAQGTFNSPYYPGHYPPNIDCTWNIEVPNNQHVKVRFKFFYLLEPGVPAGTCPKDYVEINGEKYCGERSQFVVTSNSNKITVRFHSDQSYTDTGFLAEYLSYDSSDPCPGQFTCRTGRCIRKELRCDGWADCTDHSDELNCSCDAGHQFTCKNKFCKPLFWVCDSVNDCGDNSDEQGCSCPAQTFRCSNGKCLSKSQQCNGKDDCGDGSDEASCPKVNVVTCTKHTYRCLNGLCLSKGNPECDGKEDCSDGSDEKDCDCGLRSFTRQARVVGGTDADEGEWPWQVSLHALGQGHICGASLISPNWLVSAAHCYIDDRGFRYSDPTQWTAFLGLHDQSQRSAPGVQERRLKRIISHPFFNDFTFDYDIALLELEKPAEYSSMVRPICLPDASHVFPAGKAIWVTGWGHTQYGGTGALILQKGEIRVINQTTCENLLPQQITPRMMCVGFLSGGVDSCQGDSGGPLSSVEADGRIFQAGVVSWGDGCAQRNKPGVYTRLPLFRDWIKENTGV

Granzyme B = Granzyme B (Homo sapiens, UniProt P10144); assay: Inhibition of recombinant human Granzyme B (21 to 247 residues) using […] Ac-IEPD-pNA peptide as substrate […]; in short: as §2
Sequence of Granzyme B (P10144 whole entry, the tested form may be a part): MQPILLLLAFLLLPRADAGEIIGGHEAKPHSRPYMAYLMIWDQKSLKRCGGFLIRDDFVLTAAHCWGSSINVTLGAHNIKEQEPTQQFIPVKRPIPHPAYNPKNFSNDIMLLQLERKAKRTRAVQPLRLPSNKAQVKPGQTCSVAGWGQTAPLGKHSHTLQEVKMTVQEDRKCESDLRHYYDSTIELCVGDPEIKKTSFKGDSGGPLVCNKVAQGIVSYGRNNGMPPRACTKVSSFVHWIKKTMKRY

Coagulation factor VII = target: T4, Coagulation factor VII (Homo sapiens, UniProt P08709); assay: Inhibition of human factor 7a using fluorogenic peptide as substrate by fluorescence based assay; in short: as §1
T4 sequence (P08709 whole entry): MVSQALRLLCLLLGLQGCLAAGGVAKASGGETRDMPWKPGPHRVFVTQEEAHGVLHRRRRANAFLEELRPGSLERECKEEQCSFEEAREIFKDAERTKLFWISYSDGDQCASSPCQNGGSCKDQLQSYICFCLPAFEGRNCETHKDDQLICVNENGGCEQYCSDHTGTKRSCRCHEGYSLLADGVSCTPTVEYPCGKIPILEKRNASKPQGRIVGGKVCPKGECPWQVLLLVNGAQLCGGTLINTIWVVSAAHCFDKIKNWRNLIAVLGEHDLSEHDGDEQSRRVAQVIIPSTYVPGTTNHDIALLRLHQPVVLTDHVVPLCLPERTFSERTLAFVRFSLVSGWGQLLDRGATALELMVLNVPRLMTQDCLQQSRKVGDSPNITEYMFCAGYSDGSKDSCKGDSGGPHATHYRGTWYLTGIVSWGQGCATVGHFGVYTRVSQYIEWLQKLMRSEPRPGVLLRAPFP

pKi [1] | pKi [2] | pKi [3] | pKi (Kallikrein-2) | pKi (Kallikrein-5) | pKi (Plasminogen) | pKi [4] | pKi (Granzyme B) | pKi (Coagulation factor VII) | SMILES
8.57 | 5.47 | 7.10 | 5.00 | < 4.30 | < 4.30 | 4.30 | < 4.30 | < 4.30 | CC(=O)N[C@H]1CSCc2cc3cc(c2)CSC[C@H](NC(=O)[C@H](CCCCNC(=N)N)NC(=O)[C@H](Cc2ccc(O)cc2)NC(=O)[C@@H]2CCN2C(=O)[C@H](Cc2ccccc2)NC(=O)[C@H](CO)NC1=O)C(=O)N[C@@H](C)CN[C@@H](Cc1cnc[nH]1)C(=O)N[C@@H](CCC(N)=O)C(=O)N[C@@H](CC(=O)O)C(=O)N[C@@H](CC(C)C)C(=O)N[C@H](C(=O)O)CSC3
9.07 | 5.58 | 7.66 | 5.00 | 6.10 | < 4.30 | 4.82 | < 4.30 | < 4.30 | CC[C@H](C)[C@@H]1NC(=O)[C@H](CC(=O)O)NC(=O)[C@@H]2CCCN2C(=O)[C@H](Cc2ccc(O)cc2)NC(=O)[C@H](Cc2ccc(O)cc2)NC(=O)[C@H](C(C)C)NC(=O)[C@@H]2CSCc3cc(cc(c3)CSC[C@@H](C(=O)N[C@@H](C)C(=O)N(C)CC(=O)N(C)CC(=O)N(C)CC(=O)N[C@H](CCCNC(=N)N)C(=O)N[C@H](CCCNC(=N)N)C(=O)O)NC1=O)CSC[C@H](NC(C)=O)C(=O)N[C@@H](CO)C(=O)N[C@@H](Cc1ccccc1)C(=O)N1CCC1C(=O)N[C@@H](Cc1ccc(O)cc1)C(=O)N[C@@H](CCCCNC(=N)N)C(=O)N2 (some centres not stated)
8.51 | 5.84 | 6.30 | < 4.30 | 4.30 | < 4.30 | 4.40 | < 4.30 | < 4.30 | CC(=O)N[C@H]1CSCc2cc3cc(c2)CSC[C@H](C(=O)N[C@@H](C)C(=O)N(C)CC(=O)N(C)CC(=O)N(C)CC(=O)N[C@H](CCCNC(=N)N)C(=O)N[C@H](CCCNC(=N)N)C(=O)O)NC(=O)[C@H](CC(C)C)NC(=O)[C@@H]2CCCN2C(=O)[C@H](C)NC(=O)[C@H](CC(=O)O)NC(=O)[C@H](Cc2c[nH]c4ccccc24)NC(=O)[C@@H]2CCCN2C(=O)[C@H](CSC3)NC(=O)[C@H](Cc2c[nH]c3ccccc23)NC(=O)[C@@H]2CCCN2C(=O)[C@H](CC(N)=O)NC(=O)[C@H](Cc2c[nH]c3ccccc23)NC(=O)[C@H]([C@@H](C)O)NC(=O)[C@H](CC(N)=O)NC1=O
